Source: ChEMBL document CHEMBL5678805, “Intermittent administration of MEK inhibitor GDC-0973 plus PI3K inhibitor GDC-0941 triggers robust apoptosis and tumor growth inhibition” (Cancer Res, 2012)
Calls of active or inactive are those of the source. The rule behind the calls is not given here.

Tests used:
[1] = target: Serine/threonine-protein kinase NLK (Homo sapiens, UniProt Q9UBE8); experiment: Inhibition of NLK (unknown origin)
[2] = target: Tyrosine-protein kinase Fes/Fps (Homo sapiens, UniProt P07332); experiment: Inhibition of Fes (unknown origin)
[3] = target: Homeodomain-interacting protein kinase 1 (Homo sapiens, UniProt Q86Z02); experiment: Inhibition of HIPK1 (unknown origin)
[4] = Antitumor activity against human A375.X1 cells harboring BRAF V600E/CDKN2A E61 mutant xenografted in mouse assessed as tumor growth inhibition at 10 mg/kg, po; assay type: functional; settings: A375.X1, read-out: TGI
Summary of the method: (§1)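 Single-agent dose ranging in human tumor xenograft mice at 2.5, 5 or 10 mg/kg oral. Tumor volume was measured by caliper as (L×W×W)/2. %TGI = 100×[1 − AUC(treatment/d)/AUC(vehicle/d)] from the fitted growth curve per dose group, relative to vehicle.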

Ephrin type-B receptor 4 = Ephrin type-B receptor 4 (Homo sapiens, UniProt P54760); experiment: Inhibition of EphB4 (unknown origin)
A549 [5] = experiment: Antitumor activity against human A549 cells harboring KRAS G12S/LKB1Q37/SMARCA4 Q729/CDKN2A mutant xenografted in mouse assessed as tumor growth inhibition at 5 mg/kg, po; assay type: functional; settings: read-out: TGI; summary of the method: as §1
[6] = Antitumor activity against human A2058-X1 cells harboring BRAF V600E/PTEN L112Q/V175/TP53 V274F mutant xenografted in mouse assessed as tumor growth inhibition at 5 mg/kg, po; assay type: functional; settings: A2058-X1, read-out: TGI; summary of the method: as §1
888-mel [7] = experiment: Induction of apoptosis in human 888-mel cells assessed as increase in cleaved PARP level preincubated with compound for 24 hrs followed by compound washout and measured after 2 hrs in presence of 4-(2-(1H-indazol-4-yl)-6-((4-(methylsulfonyl)piperazin-1-yl)methyl)thieno[3,2-d]pyrimidin-4-yl)morpholine by immunoblotting analysis; assay type: functional, cell-based
Summary of the method: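 The medium was then exchanged to remove compound. Lysates were prepared 2 and 24 h after washout and immunoblotted for cleaved PARP, p-AKT and p-ERK using HRP secondary antibody and ECL.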

A2058 [8] = experiment: Inhibition of PI3K/MEK signaling pathway in human A2058 cells assessed as decrease in ERK phosphorylation by incubated for 24 hrs by Western blot analysis; assay type: cell-based
[9] = target: Phosphatidylinositol 4,5-bisphosphate 3-kinase catalytic subunit beta isoform (Homo sapiens, UniProt P42338); experiment: Inhibition of PI3Kbeta (unknown origin)
A2058 [10] = experiment: Antitumor activity against human A2058 cells harboring BRAF V600E/PTEN deletion mutant xenografted in mouse assessed as suppression of AKT phosphorylation at 15 mg/kg, po administered every third day for 21 days and measured after 72 hrs post dose by Western blot analysis; assay type: functional, organism-based; settings: time 576.0 hrs
A549 [11] = experiment: Antitumor activity against human A549 cells harboring KRAS G12S/LKB1Q37/SMARCA4 Q729/CDKN2A mutant xenografted in mouse assessed as tumor growth inhibition at 10 mg/kg, po; assay type: functional; settings: read-out: TGI; summary of the method: as §1
A2058 [12] = experiment: Antitumor activity against human A2058 cells xenografted in mouse assessed as tumor growth inhibition at 20 mg/kg, po administered every third day for 21 days; assay type: functional; settings: A2058, 504 h, time 21 day, read-out: TGI
Summary of the method: (§2)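 Human tumor xenografts in mice. Drugs given orally, as single agents or combined with the PI3K inhibitor. Schedules were daily (QD) or every third day (Q3D) over 21 days. Tumor volume was measured by caliper as (L×W×W)/2. %TGI = 100×[1 − AUC(treatment/d)/AUC(vehicle/d)] from fitted growth curves, with group means. Tumor lysates were immunoblotted for pS6.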

SK-OV-3 = experiment: Antitumor activity against human SK-OV-3 cells harboring FBXW7 R505L and CDKN2A mutant xenografted in mouse assessed as tumor growth inhibition at 2.5 mg/kg, po; assay type: functional; settings: read-out: TGI
Summary of the method: (§3)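 Human tumor xenografts in mice were dosed orally at the indicated mg/kg. Tumor volume was measured with calipers as (L×W×W)/2. %TGI = 100 × [1 − (AUC treatment/d)/(AUC vehicle/d)], using the area under the fitted tumor-growth curve per day for each dose group relative to vehicle.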

[13] = Antitumor activity against human A375.X1 cells xenografted in mouse assessed as tumor growth inhibition at 15 mg/kg, po administered every third day for 21 days in presence of 4-(2-(1H-indazol-4-yl)-6-((4-(methylsulfonyl)piperazin-1-yl)methyl)thieno[3,2-d]pyrimidin-4-yl)morpholine; assay type: functional; settings: A375.X1, 504 h, time 21 day, read-out: TGI; summary of the method: as §2
[14] = target: Serine/threonine-protein kinase Chk2 (Homo sapiens, UniProt O96017); experiment: Inhibition of CHK2 (unknown origin)
[15] = Antitumor activity against human A2058-X1 cells harboring BRAF V600E/PTEN L112Q/V175/TP53 V274F mutant xenografted in mouse assessed as tumor growth inhibition at 10 mg/kg, po; assay type: functional; settings: A2058-X1, read-out: TGI; summary of the method: as §1
DLD-1 = experiment: Antitumor activity against human DLD-1 cells xenografted in mouse assessed as tumor growth inhibition at 10 mg/kg, po administered every third day for 21 days in presence of 4-(2-(1H-indazol-4-yl)-6-((4-(methylsulfonyl)piperazin-1-yl)methyl)thieno[3,2-d]pyrimidin-4-yl)morpholine; assay type: functional; settings: DLD-1, 504 h, time 21 day, read-out: TGI; summary of the method: as §2
NCI-H69 = experiment: Antitumor activity against human NCI-H69 cells harboring RBI E748/PK3CA G106_R108/TP53 E171 mutant xenografted in mouse assessed as tumor growth inhibition at 5 mg/kg, po; assay type: functional; settings: read-out: TGI; summary of the method: as §3
A2058 [16] = experiment: Antitumor activity against human A2058 cells harboring BRAF V600E/PTEN deletion mutant xenografted in mouse assessed as suppression of ERK phosphorylation at 15 mg/kg, po administered every third day for 21 days and measured after 8 hrs post dose by western blot analysis; assay type: functional, organism-based; settings: time 512.0 hrs
888-mel [17] = experiment: Upregulation of Bim level in human 888-mel cells preincubated with compound for 24 hrs followed by compound washout and measured after 2 hrs in presence of 4-(2-(1H-indazol-4-yl)-6-((4-(methylsulfonyl)piperazin-1-yl)methyl)thieno[3,2-d]pyrimidin-4-yl)morpholine by immunoblotting analysis; assay type: functional, cell-based
[18] = target: Serine/threonine-protein kinase D2 (Homo sapiens, UniProt Q9BZL6); experiment: Inhibition of PKD2 (unknown origin)
[19] = target: Serine/threonine-protein kinase MARK2 (Homo sapiens, UniProt Q7KZI7); experiment: Inhibition of EMK1 (unknown origin)
NCI-H441 = experiment: Antitumor activity against human NCI-H441 cells harboring KRAS G12V/TP53 R158L/MET high mutant xenografted in mouse assessed as tumor growth inhibition at 10 mg/kg, po; assay type: functional; settings: read-out: TGI; summary of the method: as §3
G-361 = experiment: Antiproliferative activity against human G361 cells assessed reduction in cell viability incubated for 4 days in presence of 4-(2-(1H-indazol-4-yl)-6-((4-(methylsulfonyl)piperazin-1-yl)methyl)thieno[3,2-d]pyrimidin-4-yl)morpholine by celltiter-glo assay; assay type: functional; settings: time 4 day
Summary of the method: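 4-day CellTiter-Glo viability read-out on melanoma lines, cells exposed to increasing concentrations of each inhibitor alone and in combination.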

[20] = target: Tyrosine-protein kinase Lck (Homo sapiens, UniProt P06239); experiment: Inhibition of Lck (unknown origin)

Chain of Serine/threonine-protein kinase Chk2 (O96017 whole entry): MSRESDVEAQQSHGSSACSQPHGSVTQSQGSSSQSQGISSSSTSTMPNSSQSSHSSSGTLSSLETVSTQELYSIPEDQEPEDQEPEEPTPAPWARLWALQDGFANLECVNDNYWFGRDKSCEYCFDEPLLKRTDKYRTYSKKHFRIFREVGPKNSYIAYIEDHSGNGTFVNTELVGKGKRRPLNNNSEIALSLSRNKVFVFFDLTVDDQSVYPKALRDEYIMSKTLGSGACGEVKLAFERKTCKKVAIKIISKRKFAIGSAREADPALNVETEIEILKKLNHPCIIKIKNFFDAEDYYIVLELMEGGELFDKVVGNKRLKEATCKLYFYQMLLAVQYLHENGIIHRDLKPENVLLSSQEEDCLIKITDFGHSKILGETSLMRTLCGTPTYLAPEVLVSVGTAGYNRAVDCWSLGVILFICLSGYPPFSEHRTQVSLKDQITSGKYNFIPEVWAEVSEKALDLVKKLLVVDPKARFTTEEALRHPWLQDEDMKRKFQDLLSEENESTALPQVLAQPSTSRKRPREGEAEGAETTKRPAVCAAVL
Chain of Serine/threonine-protein kinase NLK (Q9UBE8 whole entry): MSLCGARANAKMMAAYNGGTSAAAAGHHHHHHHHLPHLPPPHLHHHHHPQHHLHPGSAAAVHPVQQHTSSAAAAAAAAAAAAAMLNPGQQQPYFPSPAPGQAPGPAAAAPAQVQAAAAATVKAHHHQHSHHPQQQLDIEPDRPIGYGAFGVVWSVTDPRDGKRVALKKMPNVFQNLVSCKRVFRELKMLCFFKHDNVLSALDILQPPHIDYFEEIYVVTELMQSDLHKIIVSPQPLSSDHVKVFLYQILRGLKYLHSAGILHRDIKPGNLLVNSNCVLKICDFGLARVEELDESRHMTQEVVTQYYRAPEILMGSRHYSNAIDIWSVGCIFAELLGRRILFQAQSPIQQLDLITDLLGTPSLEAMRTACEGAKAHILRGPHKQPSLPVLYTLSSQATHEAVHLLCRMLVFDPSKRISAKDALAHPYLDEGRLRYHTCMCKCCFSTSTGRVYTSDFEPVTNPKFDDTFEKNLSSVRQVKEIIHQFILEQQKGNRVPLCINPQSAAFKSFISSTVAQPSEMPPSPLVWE
Chain of Tyrosine-protein kinase Fes/Fps (P07332 whole entry): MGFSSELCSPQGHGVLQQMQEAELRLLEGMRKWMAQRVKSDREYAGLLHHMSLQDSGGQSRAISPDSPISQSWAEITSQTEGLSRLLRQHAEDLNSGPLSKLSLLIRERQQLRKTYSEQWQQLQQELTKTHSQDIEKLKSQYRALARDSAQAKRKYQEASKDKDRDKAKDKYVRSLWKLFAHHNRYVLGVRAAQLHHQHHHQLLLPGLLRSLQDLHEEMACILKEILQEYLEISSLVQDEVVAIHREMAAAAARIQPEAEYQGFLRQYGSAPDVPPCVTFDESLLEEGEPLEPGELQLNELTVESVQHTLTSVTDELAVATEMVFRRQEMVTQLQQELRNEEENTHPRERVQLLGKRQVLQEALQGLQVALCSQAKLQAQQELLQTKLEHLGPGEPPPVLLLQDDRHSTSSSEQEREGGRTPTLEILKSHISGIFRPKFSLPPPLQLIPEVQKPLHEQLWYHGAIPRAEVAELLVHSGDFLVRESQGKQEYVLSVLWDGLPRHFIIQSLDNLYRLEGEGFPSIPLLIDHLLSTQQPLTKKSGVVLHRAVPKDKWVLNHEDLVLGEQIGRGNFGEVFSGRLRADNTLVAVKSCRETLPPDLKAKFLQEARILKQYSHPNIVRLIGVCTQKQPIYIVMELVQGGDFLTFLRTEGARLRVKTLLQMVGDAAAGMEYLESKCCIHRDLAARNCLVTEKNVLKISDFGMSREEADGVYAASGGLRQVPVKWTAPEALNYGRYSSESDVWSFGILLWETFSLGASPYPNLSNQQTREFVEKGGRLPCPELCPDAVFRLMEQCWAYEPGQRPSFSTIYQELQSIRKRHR
Chain of Ephrin type-B receptor 4 (P54760 whole entry): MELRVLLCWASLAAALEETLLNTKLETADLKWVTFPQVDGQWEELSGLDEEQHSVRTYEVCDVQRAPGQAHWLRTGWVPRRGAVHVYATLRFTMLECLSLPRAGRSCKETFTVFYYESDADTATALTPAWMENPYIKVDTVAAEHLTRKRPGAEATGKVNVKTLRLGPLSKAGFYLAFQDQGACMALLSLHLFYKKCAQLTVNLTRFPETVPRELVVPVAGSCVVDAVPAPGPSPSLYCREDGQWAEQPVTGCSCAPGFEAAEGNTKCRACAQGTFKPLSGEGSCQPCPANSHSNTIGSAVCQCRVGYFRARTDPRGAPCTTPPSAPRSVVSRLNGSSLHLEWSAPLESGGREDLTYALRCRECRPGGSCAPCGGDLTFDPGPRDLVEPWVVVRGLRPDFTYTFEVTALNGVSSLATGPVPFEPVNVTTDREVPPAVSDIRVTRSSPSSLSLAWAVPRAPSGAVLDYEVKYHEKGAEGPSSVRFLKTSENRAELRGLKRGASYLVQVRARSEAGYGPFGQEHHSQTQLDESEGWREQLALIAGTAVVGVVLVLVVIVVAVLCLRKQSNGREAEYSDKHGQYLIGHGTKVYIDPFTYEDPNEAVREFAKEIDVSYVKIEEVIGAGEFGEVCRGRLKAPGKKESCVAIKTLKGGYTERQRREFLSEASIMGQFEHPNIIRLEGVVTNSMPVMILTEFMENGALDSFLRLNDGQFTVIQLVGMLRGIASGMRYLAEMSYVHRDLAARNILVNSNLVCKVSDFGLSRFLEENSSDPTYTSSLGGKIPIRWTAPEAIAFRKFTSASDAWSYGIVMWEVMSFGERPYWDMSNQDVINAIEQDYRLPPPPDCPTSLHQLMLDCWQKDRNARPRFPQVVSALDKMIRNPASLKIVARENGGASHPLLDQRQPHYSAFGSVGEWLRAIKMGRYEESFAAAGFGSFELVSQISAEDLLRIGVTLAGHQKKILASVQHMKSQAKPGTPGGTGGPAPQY
Chain of Serine/threonine-protein kinase MARK2 (Q7KZI7 whole entry): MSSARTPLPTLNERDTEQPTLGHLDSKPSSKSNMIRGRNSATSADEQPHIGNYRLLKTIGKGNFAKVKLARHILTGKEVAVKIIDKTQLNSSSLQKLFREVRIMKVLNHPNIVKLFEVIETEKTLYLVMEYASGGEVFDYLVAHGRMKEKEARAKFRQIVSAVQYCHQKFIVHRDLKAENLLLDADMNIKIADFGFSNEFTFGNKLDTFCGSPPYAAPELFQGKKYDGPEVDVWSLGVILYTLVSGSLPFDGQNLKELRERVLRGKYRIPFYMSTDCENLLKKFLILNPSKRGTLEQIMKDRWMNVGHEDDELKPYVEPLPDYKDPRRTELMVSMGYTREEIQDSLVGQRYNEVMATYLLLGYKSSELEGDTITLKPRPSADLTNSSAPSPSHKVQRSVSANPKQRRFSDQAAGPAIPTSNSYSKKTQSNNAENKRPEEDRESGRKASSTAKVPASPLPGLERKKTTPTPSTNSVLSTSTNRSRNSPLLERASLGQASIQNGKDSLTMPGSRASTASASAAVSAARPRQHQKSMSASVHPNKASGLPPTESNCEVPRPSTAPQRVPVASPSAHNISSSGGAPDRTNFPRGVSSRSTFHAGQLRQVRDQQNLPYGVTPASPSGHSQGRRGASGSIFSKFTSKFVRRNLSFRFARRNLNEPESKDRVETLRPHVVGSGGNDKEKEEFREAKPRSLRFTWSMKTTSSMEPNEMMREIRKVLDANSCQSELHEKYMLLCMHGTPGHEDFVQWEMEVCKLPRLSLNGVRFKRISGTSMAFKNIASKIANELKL
Chain of Phosphatidylinositol 4,5-bisphosphate 3-kinase catalytic subunit beta isoform (P42338 whole entry, canonical isoform): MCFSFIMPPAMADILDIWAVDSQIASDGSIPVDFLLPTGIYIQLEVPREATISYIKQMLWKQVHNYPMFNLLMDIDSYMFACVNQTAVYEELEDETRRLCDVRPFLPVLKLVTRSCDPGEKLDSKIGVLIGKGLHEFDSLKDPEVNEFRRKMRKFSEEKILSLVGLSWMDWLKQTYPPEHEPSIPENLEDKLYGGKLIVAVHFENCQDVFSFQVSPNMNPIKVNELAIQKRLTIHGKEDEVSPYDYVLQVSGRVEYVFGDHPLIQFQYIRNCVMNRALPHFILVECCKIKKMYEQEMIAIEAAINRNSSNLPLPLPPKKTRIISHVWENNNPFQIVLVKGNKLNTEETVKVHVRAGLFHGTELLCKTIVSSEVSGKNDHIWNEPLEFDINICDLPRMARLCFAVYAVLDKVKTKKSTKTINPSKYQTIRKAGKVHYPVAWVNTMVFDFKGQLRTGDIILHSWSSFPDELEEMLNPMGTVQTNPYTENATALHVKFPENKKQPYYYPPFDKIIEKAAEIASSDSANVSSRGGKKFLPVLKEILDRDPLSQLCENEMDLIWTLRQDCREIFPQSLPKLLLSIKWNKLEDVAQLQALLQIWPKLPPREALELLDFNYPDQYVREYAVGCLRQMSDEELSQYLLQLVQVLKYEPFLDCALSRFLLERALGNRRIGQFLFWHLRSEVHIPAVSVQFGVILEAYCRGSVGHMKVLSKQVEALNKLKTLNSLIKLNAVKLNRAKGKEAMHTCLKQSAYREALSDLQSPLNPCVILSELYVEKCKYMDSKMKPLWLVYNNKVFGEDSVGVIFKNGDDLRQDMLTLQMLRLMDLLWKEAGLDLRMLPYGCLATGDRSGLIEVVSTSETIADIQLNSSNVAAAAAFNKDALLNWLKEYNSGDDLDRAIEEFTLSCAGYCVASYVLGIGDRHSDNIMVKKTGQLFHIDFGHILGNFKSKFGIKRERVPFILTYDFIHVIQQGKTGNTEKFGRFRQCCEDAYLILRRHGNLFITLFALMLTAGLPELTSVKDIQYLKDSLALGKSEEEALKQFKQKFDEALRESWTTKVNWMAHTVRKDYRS

Question: With `O=C(c1ccc(F)c(F)c1Nc1ccc(I)cc1F)N1CC(O)([C@@H]2CCCCN2)C1` [COBIMETINIB] as the molecule, how does the IC50 [1] read?
Answer: > 10 µM

Question: And the IC50 [2]?
Answer: > 10 µM

Question: What about the IC50 [3] of the same molecule?
Answer: > 10 µM

Question: What about the inhibition in vivo at 10 mg/kg [4] of the same molecule?
Answer: 104%

Question: And the IC50 (Ephrin type-B receptor 4)?
Answer: > 10 µM

Question: And the inhibition in vivo at 5 mg/kg (A549 [5])?
Answer: 51.4%

Question: And the inhibition in vivo at 5 mg/kg [6]?
Answer: 45%

Question: What about the Activity (888-mel [7]) of the same molecule?
Answer: inactive

Question: What about the inhibition (A2058 [8]) of the same molecule?
Answer: Active

Question: And the IC50 [9]?
Answer: > 10 µM

Question: And the Activity (A2058 [10])?
Answer: Active

Question: And the inhibition in vivo at 10 mg/kg (A549 [11])?
Answer: 108%

Question: And the inhibition in vivo at 20 mg/kg (A2058 [12])?
Answer: 34%

Question: What about the inhibition in vivo at 2.5 mg/kg (SK-OV-3) of the same molecule?
Answer: 36%

Question: What about the inhibition in vivo at 15 mg/kg [13] of the same molecule?
Answer: 122%

Question: And the IC50 [14]?
Answer: > 10 µM

Question: What about the inhibition in vivo at 10 mg/kg [15] of the same molecule?
Answer: 61%

Question: What about the inhibition in vivo at 10 mg/kg (DLD-1) of the same molecule?
Answer: 72%

Question: What about the inhibition in vivo at 5 mg/kg (NCI-H69) of the same molecule?
Answer: 21%

Question: And the Activity (A2058 [16])?
Answer: Active

Question: What about the Activity (888-mel [17]) of the same molecule?
Answer: Active

Question: And the IC50 [18]?
Answer: > 10 µM

Question: And the IC50 [19]?
Answer: > 10 µM

Question: And the inhibition in vivo at 10 mg/kg (NCI-H441)?
Answer: 85%

Question: What about the Activity (G-361) of the same molecule?
Answer: 60%

Question: What about the IC50 [20] of the same molecule?
Answer: > 10 µM
